TRPC6 activator: activates the mouse TRPC6 cation channel | AID 2550 | HEK293-TRPC6 membrane potential dye fluorescence; hits give high values | Q61143 | 310,000 compounds, 0.13% hits | B-score at 10 µM;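 active = B-score of the integrated fluorescence ratio above library mean plus 3 SD, and starting fluorescence ratio within library mean plus 5 SD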;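 also: higher score means more depolarization so channel activation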
Target sequence (Q61143 whole entry, looked up): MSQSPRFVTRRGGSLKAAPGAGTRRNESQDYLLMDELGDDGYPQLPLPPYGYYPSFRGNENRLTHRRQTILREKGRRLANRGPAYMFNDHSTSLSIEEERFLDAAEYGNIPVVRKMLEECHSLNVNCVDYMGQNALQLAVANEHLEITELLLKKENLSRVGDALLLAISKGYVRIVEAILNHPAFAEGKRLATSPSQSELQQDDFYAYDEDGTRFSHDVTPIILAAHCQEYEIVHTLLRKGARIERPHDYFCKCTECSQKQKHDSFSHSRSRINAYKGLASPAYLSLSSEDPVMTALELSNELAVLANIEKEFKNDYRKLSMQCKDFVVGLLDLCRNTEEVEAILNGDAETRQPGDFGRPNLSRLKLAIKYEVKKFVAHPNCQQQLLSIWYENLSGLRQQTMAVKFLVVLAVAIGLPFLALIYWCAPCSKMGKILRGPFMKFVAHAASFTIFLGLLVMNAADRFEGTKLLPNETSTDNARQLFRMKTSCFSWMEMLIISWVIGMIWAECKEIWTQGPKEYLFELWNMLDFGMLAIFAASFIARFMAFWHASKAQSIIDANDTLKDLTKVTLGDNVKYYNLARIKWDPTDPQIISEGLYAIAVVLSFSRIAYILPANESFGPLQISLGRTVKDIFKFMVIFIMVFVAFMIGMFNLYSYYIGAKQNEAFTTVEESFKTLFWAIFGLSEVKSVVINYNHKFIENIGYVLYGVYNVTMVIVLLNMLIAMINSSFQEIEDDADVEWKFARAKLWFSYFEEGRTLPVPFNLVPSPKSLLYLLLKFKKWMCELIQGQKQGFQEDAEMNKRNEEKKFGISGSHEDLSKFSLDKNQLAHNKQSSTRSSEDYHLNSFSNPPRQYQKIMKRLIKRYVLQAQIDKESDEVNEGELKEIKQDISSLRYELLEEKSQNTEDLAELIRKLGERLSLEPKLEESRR
TRPC4 agonist: activators of mouse TRPC4 channel; Q9QUQ5; HEK293 TRPC4beta/mu-opioid, Fluo4 calcium fluorescence; hits give high values; B-score at 10 µM; 310,000 compounds, 0.49% hits; AID 2237;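 active = B-score above 5 SD of library B-scores, and initial fluorescence ratio not above library mean plus 5 SD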;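 also: positive B-score marks a calcium rise read as TRPC4 activation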
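Test system: HEK293 cells stably co-expressing mouse TRPC4beta and mu-opioid receptor | Schedule: Fluo4 dye loading 45 min at room temperature, 110 s recording | Measured by: Kinetic Fluo4 calcium fluorescence, 5 s baseline at 1 Hz | Evaluation: B score of integrated ratio | Controls: Buffer (low) and maximal DAMGO (high)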
TRPC4 PAM: TRPC4 (mouse) allosteric potentiation; HEK293 TRPC4beta/mu-opioid, DAMGO EC20, Fluo-4 Ca2+ flux; hits give high values; B-score at 10 µM; 310,000 compounds, 0.42% hits; Q9QUQ5;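 active = B-score of calcium response area above 5 SD of library B-scores, with initial fluorescence ratio within 5 SD of library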
TRPC4 inh: blocks the mouse TRPC4 cation channel; Q9QUQ5; HEK293 TRPC4beta/mu-opioid, DAMGO-evoked Fluo4 calcium flux; hits give low values; B-score at 10 µM; 300,000 compounds, 0.39% hits; AID 2247;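 active = B-score over 3 SD under the library average, no early fluorescence shift, positive overall ratio signal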
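material = TRPC4beta/mu-opioid receptor HEK293 cell line | probe or stimulus = sequential submaximal and maximal DAMGO stimulation | compound dosing = one concentration per compound | measured by = Fluo4 Ca2+ flux fluorescence | evaluation = integrated fluorescence ratio relative to baseline, converted to per-well B score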
TRPC6 inhibitor: mouse TRPC6 channel inhibition; Q61143; HEK293-TRPC6, membrane potential dye, ACh-evoked depolarization; hits give low values; B-score at 10 µM; 310,000 compounds, 1.1% hits; AID 2553;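 active = B-score under library mean minus 3 SD, initial fluorescence not abnormally high, positive integrated signal ratio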;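 also: B-score derived from integrated fluorescence ratio over the kinetic read; more negative B-score means stronger inhibition of depolarization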
TRPC4 spec 2: second selectivity test of TRPC6 inhibitors: effect on mouse TRPC4; shares compounds with TRPC6 inhibitor; HEK293 TRPC4/MOR, membrane potential dye fluorescence; channel activated by saturating DAMGO dose; inhibition, % at 10 µM; 920 compounds, 42% hits;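 active = compounds whose fluorescence signal differed from control wells by over 3 SD, either direction, in both duplicate plates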
TRPC4 spec: selectivity of TRPC6 inhibitors: effect on mouse TRPC4 | HEK293 TRPC4/mu-opioid, membrane potential fluorescence | 920 compounds, 61% hits | activity change, negative = inhibition, % at 10 µM | shares compounds with TRPC6 inhibitor | AID 2777;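 active = rise or fall in signal beyond 3 SD of buffer-only wells in both replicate plates, either sign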;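 also: integrated kinetic ratio of fluorescence range over baseline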
HEK293 MPD ctr 2-1: second check of TRPC6 inhibitor effects in parental HEK293 cells; shares compounds with TRPC6 inhibitor; parental HEK293 membrane potential dye fluorescence; maximal acetylcholine challenge after compound addition; signal change vs control, % at 10 µM; 920 compounds, 31% hits; AID 2779;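 active = membrane potential signal moving either way by over 3 SD of the maximum-effect control, in both duplicate plates, meaning non-specific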
HEK293 MPD ctr-1: parental HEK293 nonspecific activity of TRPC6 inhibitors. membrane potential signal change, % at 10 µM. AID 2780. shares compounds with TRPC6 inhibitor. parental HEK293 membrane potential dye fluorescence. 920 compounds, 60% hits;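 active = membrane potential signal shifting up or down by more than 3 SD of buffer-only wells, on both duplicate plates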
HEK293 MPD ctr-2: parental HEK293 nonspecific activity of TRPC6 modulators; shares compounds with TRPC6 inhibitor; membrane potential dye fluorescence; 2,400 compounds, 51% hits; membrane potential signal change, % at 10 µM;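 active = membrane potential signal moves up or down beyond 5 SD from buffer-only wells, on both duplicate plates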
HEK293 MPD ctr 2-2: parental HEK293 nonspecific activity of TRPC6 modulators, second screen; shares compounds with TRPC6 inhibitor; membrane potential dye fluorescence; after compound, maximal acetylcholine stimulation; inhibition, % at 10 µM; 2,400 compounds, 14% hits;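 active = membrane potential signal drops by more than 5 SD from the mean control signal, in both duplicate plates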
TRPC4 ctr mod: selectivity of TRPC6 modulators against mouse TRPC4; 2,400 compounds, 69% hits; HEK293 TRPC4/mu-opioid, membrane potential fluorescence; percent change from control (negative = decrease, positive = increase), % at 10 µM; AID 488927; shares compounds with TRPC6 inhibitor;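 active = membrane potential signal moved up or down beyond 5 SD of buffer control wells, in both duplicate plates, actives on both sides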
TRPC4 ctr inh 2: mouse TRPC4 off-target activity of TRPC6 modulators, second screen | shares compounds with TRPC6 inhibitor | HEK293 TRPC4/mu-opioid, membrane potential dye fluorescence; stimulated with maximal-effect DAMGO | inhibition, % at 10 µM | 2,400 compounds, 55% hits | AID 488928;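 active = drop in membrane potential signal beyond 5 SD of the control wells in both duplicate plates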;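 also: TRPC4 counter screen for TRPC6 hits run under conditions tuned for TRPC6 not TRPC4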
TRPC6 block conf: confirmation of mouse TRPC6 inhibitors | shares compounds with TRPC6 inhibitor | HEK293-TRPC6, membrane potential dye, ACh-evoked depolarization | inhibition, % at 10 µM | 3,300 compounds, 43% hits;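 active = fluorescence ratio falls more than 5 SD below the full-stimulation control mean, in both duplicate runs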;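 also: integrated fluorescence ratio of peak minus minimum over baseline after agonist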
TRPC6 act confirm: confirmation of mouse TRPC6 activators. 2,800 compounds, 11% hits. shares compounds with TRPC6 inhibitor. AID 488961. activation, % at 10 µM. HEK293-TRPC6 membrane potential dye fluorescence, FDSS;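 active = ratio signal rise beyond 5 SD above unstimulated control wells' mean, seen in both duplicate runs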
Hits are given with their value; - = inactive; . = no result given. Most compounds without a hit are left out; they make up all but 2.3% or so of the library.

SMILES | TRPC6 activator | TRPC4 agonist | TRPC4 PAM | TRPC4 inh | TRPC6 inhibitor | TRPC6 block conf | TRPC6 act confirm | others
COc1ccc(C(C)n2c(C)c3c(C)nnc(C)c3c2C)cc1 (stereo not given) | - | - | - | - | -8.1 | - | - | HEK293 MPD ctr-2=-220%;HEK293 MPD ctr 2-2=-;TRPC4 ctr mod=-30%;TRPC4 ctr inh 2=65%
O=C1NC2=C(C(=O)OC2)C(c2ccc(OC(F)(F)F)cc2)N1 (stereo not given) | - | - | - | - | - | . | .
O=C1Nc2ccccc2/C1=N\N=C\C1=C(N2CCOCC2)C(=C\c2ccccc2)/CC1 | - | - | - | - | -9.5 | 90% | - | TRPC4 spec 2=33%;TRPC4 spec=-29%;HEK293 MPD ctr 2-1=-22%;HEK293 MPD ctr-1=-326%
CCCCNC(=O)CCn1nc(-c2ccccc2)c2ccccc2c1=O | - | - | - | - | -7.9 | - | . | TRPC4 spec 2=-;TRPC4 spec=7.5%;HEK293 MPD ctr 2-1=-;HEK293 MPD ctr-1=5.7%
Brc1ccccc1/C=N/Nc1ccc2ccccc2n1 | - | - | - | - | -6.2 | - | - | HEK293 MPD ctr-2=-;HEK293 MPD ctr 2-2=-;TRPC4 ctr mod=-;TRPC4 ctr inh 2=56%
CCCC(=O)c1ccc(N2CCN(C(=O)c3ccccc3)CC2)c(F)c1 | - | - | - | - | - | . | .
COc1ccccc1C(=O)Nc1c(C(=O)N(CCN(C)C)Cc2ccco2)oc2ccccc12 | - | - | - | - | - | . | .
Cc1cc(Nc2cc(Cl)cc(Cl)c2)nc(N)n1 | - | - | - | - | - | . | .
COc1ccc(C(=O)Nc2ccccc2C(=O)N/N=C/c2ccccn2)cc1OC | - | - | - | - | - | . | .
Cc1cccnc1NC(=O)CNC(=O)C12CC3CC(CC(C3)C1)C2 | - | - | - | - | - | . | .
Cc1ccc(-c2nn(-c3ccccc3)cc2CO)cc1 | - | - | - | - | - | . | .
N=C1CCCN1CC(=O)c1ccc(Cl)cc1 | - | - | - | - | -5.1 | - | - | HEK293 MPD ctr-2=-;HEK293 MPD ctr 2-2=-;TRPC4 ctr mod=-;TRPC4 ctr inh 2=-
COc1ccc2[nH]c(=O)c(CN(C(C)=O)C3CCCCC3)cc2c1 | - | - | - | - | - | . | .
O=C(CNCc1ccccc1)Nc1cccc(Cl)c1Cl | - | - | - | - | -6.22 | - | . | HEK293 MPD ctr-2=-;HEK293 MPD ctr 2-2=-;TRPC4 ctr mod=13.5%;TRPC4 ctr inh 2=41.0%
CC(C)C(NC(=O)c1ccc(C(C)(C)C)cc1)C(=O)NCCc1ccccn1 (stereo not given) | - | - | - | - | - | . | .
CCCC(C(=O)NCCC(C)C)N(Cc1ccccc1)C(=O)c1snc(C(N)=O)c1N (stereo not given) | - | - | - | - | - | . | .
Cc1cccc(C)c1OCC(O)CN1CCC(CN2C(=O)c3cccc4cccc(c34)C2=O)CC1 (stereo not given) | - | - | - | - | -8.3 | 64% | - | TRPC4 spec 2=40%;TRPC4 spec=-18%;HEK293 MPD ctr 2-1=-;HEK293 MPD ctr-1=-200%

Screening data from PubChem.
